# Compound activity (PubChem BioAssay)
# A selection: hits, their analogues and other compounds. The true share with any hit is near 3.7%.
# KCNK3 inh – human KCNK3 channel inhibitors, primary screen, CHO cells, FluxOR thallium flux, B-score; Potassium channel subfamily K member 3 (Homo sapiens), O14649; FluxOR fluorescence; active compounds read low; B-score at 10 µM; hit rate 0.84% among 340,000; AID 602410, 2012;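 active = B-score under library mean minus 4 SD, starting fluorescence ratio at most library mean plus 5 SD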;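 note: more negative B-score means stronger inhibition of thallium flux through KCNK3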
# KCNQ1 inh – inhibitors of human KCNQ1 channel, primary screen, cell-based, thallium flux, high-throughput; CHO-K1 KCNQ1, FluxOR thallium flux fluorescence; active compounds read high; Potassium voltage-gated channel subfamily KQT member 1 (Homo sapiens), P51787; AID 2642, 2010; hit rate 1.3% among 310,000; B-score at 10 µM;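 active = compounds whose thallium flux B-score, printed positive for inhibition, exceeds three library SD while starting fluorescence stays within three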;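 note: channel opened by potassium depolarization with thallium stimulus after 20 min compound exposure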
# KCNQ1 act – potentiators or activators of KCNQ1 channel, primary screen, cell-based, thallium flux, high-throughput; Potassium voltage-gated channel subfamily KQT member 1 (Homo sapiens), P51787; hit rate 0.35% among 310,000; CHO-K1 KCNQ1, thallium flux FluxOR fluorescence; active compounds read high; B-score at 10 µM;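 active = fluorescence ratio B-score, a plate-corrected score, at least three library SD, with initial intensity B-score within 5 SD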
#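 Assay system: stable KCNQ1 CHO-K1 line; medium: assay buffer, equal DMSO in all wells; timing: 90 min dye loading and 20 min compound exposure, both at room temperature; technique: kinetic FluxOR thallium fluorescence, 10-s 1-Hz baseline, 110-s post-stimulus read; read-out basis: B score of baseline-normalized fluorescence ratio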
# KCNK9 inh – KCNK9 potassium channel inhibitors, primary screen, HEK293 cells, thallium flux. Potassium channel subfamily K member 9 (Homo sapiens), Q9NPC2. B-score at 10 µM. FluxOR thallium flux fluorescence; active compounds read low. hit rate 1.2% among 310,000. AID 488922, 2010;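 active = ratio B-score over 3 SD below the library mean, with starting fluorescence within 5 SD of its mean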;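 note: negative B-score means less thallium flux so channel inhibition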
# Target sequence (Q9NPC2 whole entry, looked up): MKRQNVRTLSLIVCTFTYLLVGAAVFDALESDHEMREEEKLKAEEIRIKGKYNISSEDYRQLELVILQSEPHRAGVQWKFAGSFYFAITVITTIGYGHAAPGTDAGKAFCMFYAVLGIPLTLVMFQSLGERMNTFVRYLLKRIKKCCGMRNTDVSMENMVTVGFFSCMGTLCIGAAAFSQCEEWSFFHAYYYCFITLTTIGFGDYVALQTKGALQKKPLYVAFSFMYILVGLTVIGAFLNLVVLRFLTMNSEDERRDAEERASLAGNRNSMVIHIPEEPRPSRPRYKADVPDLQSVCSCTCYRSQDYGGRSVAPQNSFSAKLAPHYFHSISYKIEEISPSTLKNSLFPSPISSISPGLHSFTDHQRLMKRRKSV
# hERG rescue – hERG rescue from dofetilide block, primary screen, cell-based, CHO-hERG, FluxOR thallium flux, dofetilide IC70; activation (rescue from dofetilide block), less the hit threshold, % at 10 µM; AID 1511, 2009; dofetilide IC70 present; Voltage-gated inwardly rectifying potassium channel KCNH2 (Homo sapiens), Q12809; hit rate 0.51% among 310,000;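 active = activation above the mean of controls blocked by dofetilide plus 5 SD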;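 note: thallium influx through hERG after potassium depolarization seen as dye fluorescence rise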
# Kir21 inh – inhibitors of mouse Kir2.1 inward-rectifier potassium channel; Inward rectifier potassium channel 2 (Mus musculus), P35561; HEK293-Kir2.1, FluxOR thallium flux fluorescence; active compounds read low; B-score at 10 µM; hit rate 0.85% among 310,000; AID 1672, 2009;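 active = fluorescence ratio B-score at or below minus 3 SD of library scores, with starting-brightness B-score within 2 SD, cut at about -4.2 in these data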;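 note: channel flux triggered by added potassium and thallium sulfate stimulus; B-score of peak minus minimum fluorescence over baseline after thallium stimulus; more negative B-score means stronger Kir2.1 block with less thallium influx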
# Hits are given with their value; i = inactive; nt = no result shown.
SMILES,KCNK3 inh,KCNQ1 inh,KCNQ1 act,KCNK9 inh,hERG rescue,Kir21 inh
O=S(=O)(NCCCc1ccccc1)c1ccc(Cl)cc1,i,i,i,i,i,-4.8
CCc1ccc(S(=O)(=O)NCc2csc(-c3ccccc3)n2)s1,i,i,i,i,i,-6.3
Nc1nc(Cl)nc2c1ncn2C1CC(O)C(CO)O1 (stereo unspecified),i,i,i,i,i,i
O=C(c1cscn1)N1CCCC(N2CCN(c3ccc(F)cc3)CC2)C1 (stereo unspecified),i,i,i,i,i,i
CCN(C[C@H]1N[C@@](C)(C(=O)OC)[C@H]2C(=O)N(C)C(=O)[C@@H]12)S(=O)(=O)c1ccc(-c2ccccc2)cc1,i,nt,nt,nt,nt,nt
COc1ccc(CC(=O)Nc2ccccc2N2CCCC2)cc1OC,i,i,i,i,i,-4.5
O=C(COC(=O)c1ccccc1)c1ccc(Br)cc1,i,i,i,-6.8,i,i
CNc1nnc(CSc2nc3ccccc3s2)s1,i,i,i,i,i,i
CC1CN(C(=O)CCC(=O)NCc2ccc(Cl)cc2)c2ccccc2S1 (stereo unspecified),i,i,i,i,i,i
COc1ccc(CNC(=O)CN(c2ccc(C)cc2)S(=O)(=O)c2c(C)noc2C)cc1,i,i,i,i,i,i
COc1cc(C)ccc1OCCCOc1ccccc1Cl,i,i,i,i,i,i
CC(=N/O)/C(C)=N\NC(=O)c1ccccn1,i,8,i,i,i,i
CCOc1ccc(C(=O)OCCCN(C)C)cc1,i,i,i,i,i,i
N=C(N)SCc1cn(-c2ccccc2)nc1-c1ccc(Br)cc1,-14,11,i,i,i,-7
c1ccc(CSc2nnnn2-c2cccc3ccccc23)nc1,i,i,i,i,i,-7.4
CCCSC1=C(C#N)C2(CCCCC2)C(C#N)=C(N)N1,i,8,i,i,i,i
Cc1cccc(NS(=O)(=O)c2c(C)noc2C)c1,i,i,i,i,i,i
COc1ccc(C)cc1Nc1nc(N)c2ccccc2n1,i,i,i,i,i,-4.87
CCN(CC(=O)Nc1ccccc1OC)C(=O)CSCC(=O)Nc1ccc(OC)cc1,i,i,i,i,i,i
Cc1cccc2sc(NC(=O)C3CCN(S(=O)(=O)c4cc([N+](=O)[O-])ccc4Cl)CC3)nc12,i,11,i,i,i,i
O=C(O)C1CCCCC1C(=O)Nc1ccc(S(=O)(=O)N2CCOCC2)cc1 (stereo unspecified),i,nt,nt,nt,nt,nt
CC(OC(=O)/C(C#N)=C/c1ccc(N(C)C)cc1)C(=O)NCc1ccco1 (stereo unspecified),i,7,i,i,i,i
CCOc1cc(CNCCO)cc(Br)c1OCc1ccccc1,i,i,i,i,i,-16.2
O=C(/C=C/c1cccnc1)c1ccc(F)c(F)c1,i,i,i,i,i,-5.3
COc1ccc(-n2c(-c3ccc(Cl)cc3)c[n+]3c2CCCCC3)cc1,i,i,i,i,i,i
NC(=O)C1C2CCC(C2)C1C(N)=O (stereo unspecified),i,nt,nt,nt,nt,nt
O=C(CC(=O)c1ccccc1O)c1ccc(F)cc1,i,i,i,i,i,i
CC(=O)c1ccc(NC(=S)N2CCCC(C(F)(F)F)C2)cc1 (stereo unspecified),i,i,i,i,i,i
CN(c1ccccc1)S(=O)(=O)c1cccc(C(=O)OCC(=O)NCc2ccco2)c1,i,i,i,i,10.9,i
